Shown is part of a subset that was picked to be rich in hits.
H69AR inhibit – blocks growth of human H69AR lung tumor cells | viability, % at 10 µM | H69AR lung tumor viability, ATP luminescence, 72 h; stronger effect = lower value | hit rate 6% among 85,000;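 active means viability at or below 40%; inactive means viability above 40%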;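 further: multidrug resistant small cell line overexpressing MRP-1 efflux transporter; 100% = mean luminescence of untreated control wells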
PTEN del growth – PTEN-deleted cell growth suppression; viability, % at 10 µM; AID 827; HCT116 PTEN-null viability, CellTiter-Glo, 60 h; stronger effect = lower value; hit rate 1.2% among 140,000;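 active means viability at or below a set limit, 4 SD under the median of all tested compounds, cut at about 3.7% in these data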;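 further: PTEN knockout HCT116 line with beta catenin targeted HCT116 as companion control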
HCT116 bCat-KO – beta-catenin-lacking colon tumor cell growth suppression. HCT116 beta-catenin knockout viability, CellTiter-Glo, 60 h; stronger effect = lower value. hit rate 1.5% among 140,000. viability, % at 10 µM;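 active means viability at or under a set limit, the compound median less 4 SD, cut at about 6% in these data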;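 further: 0% = Hyamine 1622 control at 20 µM and 100% = untreated cell control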
HUVEC prolif 384 – blocks proliferation of human endothelial cells | HUVEC proliferation, CellTiter-Glo luminescence, 72 h; stronger effect = lower value | viability, % at 10 µM (by protocol) | hit rate 1.1% among 86,000;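 active means viability at or below 30%; inactive means viability above 30%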;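 further: 100% = median luminescence of DMSO-only cell control wells on each plate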
Fibroblast inh – blocks proliferation of human lung fibroblasts | LL 47 human lung fibroblast viability, ATP luminescence; stronger effect = lower value | viability, % at 10 µM | hit rate 1.1% among 85,000 | AID 719;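 active means viability at or below 50% in the single dose screen; inactive means viability above 50%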;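 further: compound exposure lasted 72 h before the ATP readout; 100% = median luminescence of untreated cell-only wells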
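Test system: LL 47 human lung fibroblasts; Quantity: 1,150 cells/well; Buffer or medium: IMEM plus 15% FBS; Dosing: tenfold compound dosing solution, DMSO at 0.1%; Timing: overnight cell rest, 72 h compound treatment at 37 °C; Detection: ATP-based CellTiter-Glo luminescent readout; Read-out basis: viability percentage against median untreated-cell control; Controls: cell-only wells, no compound.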
* = called active by the depositor; nt = not tested or not shown.

SMILES	H69AR inhibit	PTEN del growth	HCT116 bCat-KO	HUVEC prolif 384	Fibroblast inh
CN(C)c1ccc(NC(=O)CN2CCN(S(=O)(=O)c3cc(Cl)ccc3Cl)CC2)cc1	nt	95	98	nt	nt
Cc1ccc(NC(=O)CCNS(=O)(=O)c2cc(Br)cnc2N)cc1Cl	nt	87	84	nt	nt
O=C(c1c(O)c2ccccc2oc1=O)C1CCCCC1	54	97	96	83	90
CC(=O)Nc1ccc(/C(C)=N/NS(=O)(=O)c2ccccc2)cc1	nt	101	98	nt	nt
Cc1cc(C(=O)N/N=C/c2cc([N+](=O)[O-])ccc2O)c2ccccc2n1	nt	3.0*	9	nt	nt
COc1cccc(CNCCc2c[nH]c3ccccc23)c1OCc1ccccc1	nt	8	5.1*	nt	nt
CCN1C(=O)c2cccc3c(NC(=O)c4ccc(OC)c(OC)c4)ccc1c23	59	96	93	74	96
O=C(O)c1sc2cc(C(F)(F)F)cnc2c1-c1ccccc1	nt	107	101	nt	nt
COc1ccccc1CCNCc1ccc(OC)c(OCc2ccccc2)c1	nt	16	20	nt	nt
Cc1ccc(S(=O)(=O)c2c(C)nn(C(C)(C)C)c2OC(=O)c2ccc(Br)o2)cc1	37*	87	96	13*	102
Cc1cc(C)nc(N2CCCC(C(=O)Nc3nnc(C(C)C)s3)C2)n1 (stereo not drawn)	89	88	93	94	106
O=C1Nc2cc(Cl)c(Cl)cc2N(O)N1c1ccc(Cl)c(Cl)c1	93	93	103	84	89
CS(=O)(=O)NCC(c1ccco1)N1CCN(c2ccc(F)cc2)CC1 (stereo not drawn)	nt	95	93	nt	nt
O=C1/C(=C/c2cccc([N+](=O)[O-])c2)CCc2ccccc21	nt	2.0*	3.2*	nt	nt
CCOCC(O)CNc1ccccc1 (stereo not drawn)	nt	98	99	nt	nt
Cc1ccc(C(=O)COC(=O)CCCC(=O)Nc2cc(C(F)(F)F)ccc2Cl)cc1C	nt	91	89	nt	nt
Cc1ccc(C2NC(=O)NC(O)(C(F)(F)F)C2C(=O)c2cccs2)o1 (stereo not drawn)	104	95	96	17*	98
CC(C)[C@H](NS(=O)(=O)c1ccccc1)C(=O)OCC(=O)N1N=C(c2ccc(Cl)cc2)CC1c1ccco1 (stereo partly drawn)	nt	38	53	nt	nt
C/C(=N\Nc1nc(-c2cc(C)ccc2C)cs1)c1cc2c(ccc3ccccc32)oc1=O	nt	92	90	nt	nt
Cn1c(CN2CCCC2)nc2cc(NC(=O)c3cccs3)ccc21	nt	87	97	nt	nt
Nc1c(C(=O)NCC2CCCO2)c2nc3ccccc3nc2n1-c1ccccc1 (stereo not drawn)	21*	56	49	79	74
NC(=O)c1c(NC(=O)c2ccco2)sc2c1CCC2	63	92	90	76	89
CCn1c(/C=C/Nc2ccccc2)[n+](CC)c2ccc(Cl)cc21	nt	47	47	nt	nt
COC(=O)C1CCN(C(=O)COc2ccc(Cl)cc2)CC1	95	96	97	100	95
CCOC(=O)Cn1c(=N)n(CCOc2cccc(C)c2)c2ccccc21	88	99	91	97	93
SMILES	H69AR inhibit	PTEN del growth	HCT116 bCat-KO	HUVEC prolif 384	Fibroblast inh
Cc1ccccc1CN1C(=O)C(O)(CC(=O)c2ccncc2)c2ccccc21 (stereo not drawn)	19*	15	18	67	103
COc1ccc(-c2cc(-c3cccs3)c(C#N)c(SCC(=O)NCc3ccco3)n2)cc1	22*	19	14	52	57
Cc1ccc2nc(C3CCN(S(=O)(=O)c4ccc5ccccc5c4)CC3)[nH]c2c1	8.0*	69	60	62	82
CCn1c(=O)cc(SCC(=O)Nc2ccc(Cl)cc2)c2ccccc21	17*	82	87	82	87
Cc1ccccc1NC(=O)c1ccc2c(c1)OCCO2	84	1.9*	89	104	110
CCOC(=O)C1=C(CSc2nc3c(cc2C#N)CN(C)CC3)OC(N)=C(C#N)C1c1ccc(Cl)cc1 (stereo not drawn)	36*	90	81	88	103
COC(=O)[C@@]1(Cc2ccc(F)cc2)[C@H]2c3cc(C(=O)N4CCCC4)n(CCc4c[nH]c5ccc(OC)cc45)c3C[C@H]2CN1C(=O)c1ccccc1	nt	44	54	nt	nt
Cc1ccc(NC(=O)c2cc(NC(=O)c3ccco3)ccc2N2CCCCC2)cc1	26*	75	70	68	48*
COC(=O)c1c(C)n(-c2ccccc2)c2ccc(O)cc12	19*	39	51	42	92
CCOC(=O)N1CCN(C(=O)c2cn(C)c(=O)c3c2c2ccccc2n3C)CC1	40*	66	84	94	96
Cc1cccc(NC(=O)c2c(O)c3cccc4c3n(c2=O)CCC4)n1	85	98	92	103	100
COc1cc(C(=O)Nc2ccc(N(C)C)cc2)cc(OC)c1OC	33*	68	78	81	97
CCOC(=O)Cn1c(=NC(=O)c2sc3ccccc3c2Cl)sc2cc(S(N)(=O)=O)ccc21	nt	2.8*	26	nt	nt
COc1cccc(/C(O)=C/c2nc3ccc(C(=O)NCCc4ccc(Cl)cc4)cc3[nH]c2=O)c1	nt	1.2*	1.5*	nt	nt
COc1cc(/C=C2\CC/C(=C\c3cc(OC)c(O)c(OC)c3)C2=O)cc(OC)c1O	nt	2.5*	2.1*	nt	nt
COc1ccccc1Nc1nc(N)nc(-c2cc3ccccc3o2)n1	10*	81	97	94	104
CCOC(=O)c1ccc2c(c1)C(=O)N(C1CCCCC1)C2=O	94	106	101	107	100
Cc1c(Cl)cccc1Nc1nc(N)nc(CSCCO)n1	4.3*	97	96	89	102
COc1ccc2cc3cc(C(=O)Nc4ccccc4N4CCN(C)CC4)oc3nc2c1	29*	1.5*	2.1*	3.6*	28*
FC(F)(F)c1cc(-c2ccco2)nc(NCc2cccnc2)n1	29*	52	47	55	96
CC(=O)N(C(C)=O)c1ncc2c([nH]c3ccccc32)c1C#N	37*	76	69	63	72
Cc1ccc(C(=O)CSc2nc(-c3ccccc3)ccc2C#N)cc1	nt	76	80	nt	nt
Cc1ccc2c(c1)nnn2C1CCN(S(=O)(=O)c2ccc(C(=O)N3C(C)CCCC3C)cc2)CC1 (stereo not drawn)	21*	54	49	83	99
CN(C)CCNC(=O)c1coc(=O)c(Br)c1	64	105	88	112	106
CCOC(=O)CS(=O)(=O)c1nc(-c2ccc(F)cc2)cc(C(F)(F)F)n1	4.4*	95	101	24*	2.9*
SMILES	H69AR inhibit	PTEN del growth	HCT116 bCat-KO	HUVEC prolif 384	Fibroblast inh
CN1CCc2c(C#N)c(N3CCCCC3)nc(NCc3ccccc3)c2C1	3.4*	1.4*	1.0*	11*	67
CCCn1c2ccccc2c2nnc(SC(CC)C(=O)Nc3cc(C)on3)nc21 (stereo not drawn)	32*	87	82	106	110
COc1ccc(C(=O)c2oc3ccccc3c2NC(C)=O)cc1	90	100	92	106	95
COC(=O)Nc1nc2ccc(C(=O)c3ccccc3)cc2[nH]1	33*	nt	nt	37	50
N#Cc1c(NCCCO)nc(NCc2ccccc2)c2c1CCN(Cc1ccccc1)C2	43	60	73	70	86
CN1c2ccccc2-c2nc3ccccc3n2C1c1ccccn1 (stereo not drawn)	58	87	86	99	99

High-throughput results from PubChem.
